In ChEMBL document CHEMBL4422612, “Small Molecule Inhibitor that Stabilizes the Autoinhibited Conformation of the Oncogenic Tyrosine Phosphatase SHP2” (J Med Chem, 2019):
Changes are numbered by the printed parent chain. Active and inactive are the calls of the source. No cut-off for these calls is given here.

What was measured:
[1] = biological target: T1, Tyrosine-protein phosphatase non-receptor type 11 (Homo sapiens) (UniProt Q06124); test: Stable inhibition of human wild-type full length SHP2 at 5 to 20 uM using H-Glu-Phe-pTyr-Ala-Glu-Val-Gly-Arg-Ser-ProPro-Asp-Pro-Ala-Lys as substrate followed by 3 times wash out with phosphate buffer by phosphatase assay
T1 sequence (whole entry): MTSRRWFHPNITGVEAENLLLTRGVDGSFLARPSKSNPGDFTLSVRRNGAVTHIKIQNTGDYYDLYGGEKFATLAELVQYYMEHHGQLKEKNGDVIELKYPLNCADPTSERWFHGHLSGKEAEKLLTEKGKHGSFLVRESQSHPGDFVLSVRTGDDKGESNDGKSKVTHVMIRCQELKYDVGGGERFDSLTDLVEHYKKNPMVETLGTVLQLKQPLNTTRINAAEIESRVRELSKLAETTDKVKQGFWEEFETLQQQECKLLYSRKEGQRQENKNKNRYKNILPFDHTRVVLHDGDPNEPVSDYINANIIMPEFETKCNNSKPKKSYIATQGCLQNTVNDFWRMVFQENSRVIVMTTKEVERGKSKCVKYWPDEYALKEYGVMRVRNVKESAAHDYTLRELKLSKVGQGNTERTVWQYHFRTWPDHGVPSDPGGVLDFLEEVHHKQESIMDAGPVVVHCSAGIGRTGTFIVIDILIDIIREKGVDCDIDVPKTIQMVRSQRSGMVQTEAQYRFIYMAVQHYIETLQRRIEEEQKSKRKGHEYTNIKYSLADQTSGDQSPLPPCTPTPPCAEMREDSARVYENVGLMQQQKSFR

[2] = biological target: T2, Tyrosine-protein phosphatase non-receptor type 11 (Mus musculus) (UniProt P35235); test: Inhibition of SHP2 in mouse Ba/F3 cells assessed as reduction in IL3-stimulated STAT5 phosphorylation pretreated for 4 hrs followed by IL3 stimulation and measured after 5 to 60 mins by Western blot analysis; type: cell-based
T2 sequence (whole entry): T1 sequence (whole entry) with M450V, A550V, K590R
Procedure, shortened: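 Ba/F3 cells starved overnight in serum- and cytokine-free RPMI1640. Treated with 20 µM compound for 4 h, then IL-3 (2 ng/mL) for the indicated times. RIPA lysates (50 µg) immunoblotted for p-Erk, p-Akt, p-Jak2 and p-Stat5, then reprobed for total proteins. Representative of three experiments.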

NCI-H661 = test: Growth inhibition of human NCI-H661 cells after 48 hrs by cell proliferation-based assay; type: functional
Procedure, shortened: (§1)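 H661 (PTPN11 N58S/+) and H596 (WT PTPN11) lung cancer cells exposed to a concentration series for 48 h, DMSO as control. Cell number measured by One Solution proliferation assay. Triplicates from one of three repeated experiments.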

[3] = biological target: T1, Tyrosine-protein phosphatase non-receptor type 11 (Homo sapiens); test: Binding affinity to His-tagged SHP2 (unknown origin) assessed as melting temperature at 5 uM measured every 50 secs by thermal shift assay (reference value: 43.5 +/- 0.95 degC)
[4] = biological target: T1, Tyrosine-protein phosphatase non-receptor type 11 (Homo sapiens); test: Mixed type inhibition of human wild-type full length SHP2 assessed as substrate [Et] at 20 uM using H-Glu-Phe-pTyr-Ala-Glu-Val-Gly-Arg-Ser-Pro-Pro-Asp-Pro-Ala-Lys as substrate by Lineweaver-Burk plot analysis (reference value: 0.029 uM)
NCI-H596 = test: Growth inhibition of human NCI-H596 cells after 48 hrs by cell proliferation-based assay; type: functional; procedure, shortened: as §1

Compound: CCOc1cc(O)c(C(=O)/C=C/c2ccc(Cl)cc2Cl)cc1CN1CCC=C(n2c(=O)[nH]c3ccccc32)C1
- inhibition [1]: Active
- inhibition [2]: Dose-dependent effect
- growth inhibition (GI) (NCI-H661): Dose-dependent effect
- Tm [3]: 46.3 °C
- Activity [4]: 0.029 µM
- growth inhibition (GI) (NCI-H596): Dose-dependent effect
